According to ChEMBL document CHEMBL1649084, “Novel trisubstituted benzimidazoles, targeting Mtb FtsZ, as a new class of antitubercular agents” (J Med Chem, 2011):
Values after ≈ are worked out from the molar mass of the structure shown.

How the values were obtained:
[1] = test system: Mycobacterium tuberculosis; assay: Antimycobacterial activity against Mycobacterium tuberculosis H37Rv NHN382 after 24 hrs by microplate Alamar Blue assay; type: functional
Vero = assay: Cytotoxicity against african green monkey Vero cells after 3 days by Alamar Blue assay; type: cell-based; details: chlorocebus sabaeus, 72 h
[2] = test system: Mycobacterium tuberculosis; assay: Antimycobacterial activity against Mycobacterium tuberculosis H37Rv W210 after 24 hrs by microplate Alamar Blue assay; type: functional
[3] = target: T1, Cell division protein FtsZ (Mycobacterium tuberculosis, UniProt P9WN95); assay: (§1) Inhibition of Mycobacterium tuberculosis FtsZ polymerization
T1 sequence (P9WN95 whole entry): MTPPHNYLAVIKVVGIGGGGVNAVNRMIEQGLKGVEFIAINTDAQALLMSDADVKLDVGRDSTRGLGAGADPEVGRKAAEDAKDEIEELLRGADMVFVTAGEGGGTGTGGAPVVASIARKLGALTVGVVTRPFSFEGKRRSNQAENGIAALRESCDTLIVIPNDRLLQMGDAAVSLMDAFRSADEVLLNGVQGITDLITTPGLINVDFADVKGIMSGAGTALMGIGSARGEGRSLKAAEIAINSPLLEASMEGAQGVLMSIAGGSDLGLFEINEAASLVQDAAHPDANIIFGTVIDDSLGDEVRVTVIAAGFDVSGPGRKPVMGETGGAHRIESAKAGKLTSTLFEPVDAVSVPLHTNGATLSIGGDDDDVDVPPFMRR
Procedure, shortened: (§2)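 90° light scattering at 30 °C, excitation/emission 400 nm. Inhibitor at various concentrations preincubated in 50 mM MES, 5 mM MgCl2, 50 mM KCl, pH 6.5 to baseline. Mtb FtsZ (15 μM) then added; polymerization started with 5 mM GTP (20 μL into 1,000 μL final); monitored 30-60 min. DMSO-matched controls.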

[4] = test system: Mycobacterium tuberculosis; assay: Antimycobacterial activity against Mycobacterium tuberculosis H37Rv after 24 hrs by microplate Alamar Blue assay; type: functional
Procedure, shortened: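 MIC99 by microplate Alamar Blue: DMSO stocks serially diluted 2-fold in 96-well plates; Mtb grown in 7H9 + 10% OADC + 0.05% Tween-80, used at mid-log phase, added to OD600 0.005; 6 days at 37 °C, then AlamarBlue added and a further 24 h at 37 °C; read by colour change; triplicate.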

[5] = target: T2, Cell division protein FtsZ (Mycobacterium tuberculosis) (UniProt P9WN95); assay: as §1; procedure, shortened: as §2
T2 sequence (whole entry): T1 sequence (P9WN95 whole entry)

| SMILES | MIC99 [1] | Cytotoxic concentration (Vero) | MIC99 [2] | MIC99 [4] | other results |
| --- | --- | --- | --- | --- | --- |
| CCCCOC(=O)Nc1cc2nc(C3CCCCC3)[nH]c2cc1N1CCCC1 | 1 µM (≈ 0.385 µg/mL) | > 200 µM | 1 µM (≈ 0.385 µg/mL) | – | – |
| CCCCOC(=O)Nc1cc2nc(C3CCCCC3)[nH]c2cc1N(CC)CC | – | > 400 µM | 4 µM (≈ 1.55 µg/mL) | – | MIC99 ([1]; Mycobacterium tuberculosis, H37Rv NHN382, 24 h, read-out: MIC99): 2 µM (≈ 0.773 µg/mL); IC50 [3]: 7.69 µM |
| CCN(CC)c1cc2[nH]c(C3CCCCC3)nc2cc1NC(=O)c1ccc(C)cc1 | – | > 400 µM | – | 15.1 µM (≈ 6.11 µg/mL) | – |
| CCCOC(=O)Nc1cc2nc(C3CCCCC3)[nH]c2cc1N(CC)CC | – | > 400 µM | – | 4.3 µM (≈ 1.6 µg/mL) | – |
| O=C(Nc1cc2nc(C3CCCCC3)[nH]c2cc1N1CCCC1)OCc1ccccc1 | 3.7 µM (≈ 1.55 µg/mL) | > 200 µM | 3.7 µM (≈ 1.55 µg/mL) | – | – |
| CCN(CC)c1cc2[nH]c(C3CCCCC3)nc2cc1NC(=O)c1ccccc1 | – | > 400 µM | – | 7.9 µM (≈ 3.09 µg/mL) | IC50 [3]: 6.21 µM; Activity [5]: Dose-dependent effect |
| C=CCCOC(=O)Nc1cc2nc(C3CCCCC3)[nH]c2cc1N(CC)CC | 4.2 µM (≈ 1.62 µg/mL) | > 400 µM | 4.2 µM (≈ 1.62 µg/mL) | – | – |
| CCN(CC)c1cc2[nH]c(C3CCCCC3)nc2cc1NC(=O)c1ccc(OC)cc1 | – | > 400 µM | – | 7.4 µM (≈ 3.11 µg/mL) | – |
| CCN(CC)c1cc2[nH]c(C3CCCCC3)nc2cc1NC(=O)c1ccc(Cl)cc1 | – | > 400 µM | – | 14.1 µM (≈ 5.99 µg/mL) | – |
| CCN(CC)c1cc2[nH]c(C3CCCCC3)nc2cc1NC(=O)OCc1ccccc1 | – | > 400 µM | – | 3.8 µM (≈ 1.6 µg/mL) | – |
| CCOC(=O)Nc1cc(NC(C)=O)c2[nH]c(-c3ccccc3)nc2c1 | 2.3 µM (≈ 0.778 µg/mL) | > 200 µM | – | – | MIC99 ([2]; Mycobacterium tuberculosis, H37Rv W210, 24 h, read-out: MIC99): 4.6 µM (≈ 1.56 µg/mL) |
